OX1R antag-1: antagonists of human orexin 1 receptor; O43613; CHO/OX1R cells, Fluo-8 calcium fluorescence, orexin A; inhibition, % at 5 µM; 330,000 tested, 0.43% active; AID 434989;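 active means inhibition above its plate's threshold, mean inhibition of all tested compounds on the plate plus 3 SD, cut at about 37% in these data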;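 further: 0% = orexin A challenge wells and 100% = SB-334867-A antagonist wells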
Target sequence (O43613 whole entry, looked up): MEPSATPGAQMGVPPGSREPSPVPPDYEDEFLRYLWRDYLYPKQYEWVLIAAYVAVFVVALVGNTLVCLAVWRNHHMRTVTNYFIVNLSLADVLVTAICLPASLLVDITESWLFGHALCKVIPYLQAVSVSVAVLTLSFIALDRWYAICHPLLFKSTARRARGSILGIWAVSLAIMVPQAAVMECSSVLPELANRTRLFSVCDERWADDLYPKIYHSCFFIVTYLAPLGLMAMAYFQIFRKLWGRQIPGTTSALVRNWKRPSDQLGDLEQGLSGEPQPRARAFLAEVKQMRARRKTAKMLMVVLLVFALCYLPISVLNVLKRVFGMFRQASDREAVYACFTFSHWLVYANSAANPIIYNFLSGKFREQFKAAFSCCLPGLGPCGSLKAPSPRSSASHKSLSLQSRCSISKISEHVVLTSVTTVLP
M1 PAM parental: counter-screen for M1 PAMs: effect in parental CHO-K1 cells; ATP EC20, Fluo-8 calcium fluorescence; 0% at ATP EC20, 100% at ATP max; 360,000 tested, 0.02% active; activation, % at 3 µM; AID 602247;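 active means activation above the run cutoff, the mean activation of all test compounds plus 3 SD, cut at about 40% in these data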;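 further: peak over basal fluorescence ratio in a 140 s read after ATP addition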
M1 ag parental: M1 agonist counterscreen hit in parental CHO-K1 cells | Fluo-8 calcium fluorescence; scaled to maximal ATP response, vehicle zero | activation, % at 3 µM | 360,000 tested, 0.48% active; in the data active means activation above about 15%;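 further: untransfected CHO-K1 host cells lacking M1 receptor as counterscreen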
CHO parental Ca: counter-screen: ATP calcium response change in parental CHO cells; parental CHO-K1, ATP-induced calcium, Fluo-8 fluorescence; inhibition, % at 5.6 µM; 330,000 tested, 0.63% active;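 active means inhibition above that plate's mean sample inhibition plus 3 SD, cut at about 26% in these data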;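 further: 0% = ATP-challenged DMSO wells and 100% = DMSO wells without ATP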
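Material – parental CHO cells · Reagent – ATP stimulus · Compound – single nominal dose of 5.6 µM per compound · Detection – Fluo-8 fluorescence · Read-out basis – percent inhibition of calcium signal · Controls – ATP-challenged DMSO wells low, unchallenged DMSO wells high · Repeats – no replicates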
CHO-K1 Ca antag: counter-screen for M1 antagonists: effect in parental CHO-K1 cells | inhibition, % at 3 µM | AID 602250 | ATP-induced calcium, Fluo-8 fluorescence | 360,000 tested, 0.6% active;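 active means inhibition above a per-plate cutoff, the plate's mean sample inhibition plus 3 SD, cut at about 24% in these data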;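 further: 0% = DMSO plus EC80 ATP and 100% = DMSO alone without ATP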
OX1R antag-2: blocks the human orexin 1 receptor; 330,000 tested, 1.8% active; O43613; inhibition, % at 6.6 µM; OX1R-expressing cells, FRET antagonist read-out; AID 485270; in the data active means inhibition mostly above about 38%, no sharp cut-off; inactive means mostly below about 40%;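 further: 0% = agonist challenge alone and 100% = reference antagonist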
* hit, by the source's call; / = not tested or not shown. Sampled rows, rich in hits. Any-hit rate of the full collection: about 2.9%.

SMILES | OX1R antag-1 | M1 PAM parental | M1 ag parental | CHO parental Ca | CHO-K1 Ca antag | OX1R antag-2
COC12C(COC(N)=O)C3=C(C(=O)C(C)=C(N)C3=O)N1CC1C2N1C (centres undefined) | 4 | 10 | 0 | -6 | 1 | 57*
Cc1cccc(N=C2c3cc([N+](=O)[O-])ccc3-c3c2cc([N+](=O)[O-])cc3[N+](=O)[O-])c1 | / | -19 | 0 | / | 10 | /
O=C(O)COc1ccc(Cl)cc1Cl | -5 | 18 | 2 | -3 | -10 | 13
O=c1c2ccccc2nc(/C=C/c2ccc3c(c2)OCO3)n1-c1cccc(O)c1 | -12 | -14 | 0 | -14 | 26* | 18
O=[N+]([O-])/C=C1/NCCN1Cc1ccc(Cl)nc1 | -8 | -14 | 0 | -2 | 26* | 11
CCCCCCC(Cl)(Cn1ccnc1)c1ccccc1 (centres undefined) | -14 | 22 | 1 | -25 | -4 | 20
Cc1ccccc1N1CCN(C2CCCN(C(=O)Cc3c(C)noc3C)C2)CC1 (centres undefined) | -14 | 20 | 0 | -5 | -13 | 10
CCN(CC)S(=O)(=O)c1ccc(NN=C(C#N)C#N)cc1 | 6 | 12 | 11 | -9 | 2 | 58
Nc1cc(N2CCNCC2)ccc1[N+](=O)[O-] | 6 | 18 | 1 | -3 | -8 | 49
OC12ONC(c3ccccn3)C1N1CCC2CC1 (centres undefined) | 9 | 4 | -1 | 3 | 6 | 12
CC(C)[C@H](NC(=O)N1C[C@H]2C[C@@H](C1)c1cccc(=O)n1C2)C(=O)Nc1ccccc1F | 5 | 13 | 1 | -7 | -6 | 17
CCCc1cc(=O)oc2cc(OCC(=O)N3C[C@H]4C[C@@H](C3)c3cccc(=O)n3C4)ccc12 | -11 | 11 | 0 | -17 | -2 | 12
COc1cc(C)c(CNCCc2c[nH]c3ccccc23)cc1C | -14 | -3 | 16* | -10 | 0 | -10
COC(=O)C1=COC(C)C2CN3CCc4c([nH]c5cc(OC)ccc45)C3CC12 (centres undefined) | / | -2 | 1 | / | 2 | /
O=C1NS(=O)c2cc([N+](=O)[O-])cc([N+](=O)[O-])c21 (centres undefined) | -1 | -18 | 0 | -8 | 22 | 67*
O=C1NC(=O)N(c2ccc3c(c2)OCO3)C(=O)/C1=C/c1ccc(N2CCCCC2)o1 | -5 | 21 | 4 | -2 | -8 | 61*
Clc1cccc(N2CCNCC2)c1 | -11 | -8 | 0 | -9 | 26* | 18
Oc1cc(Cl)ccc1Oc1ccc(Cl)cc1Cl | 25 | 15 | 2 | 67* | 5 | 45*
CC(C)CC(C)N (centres undefined) | -4 | -11 | 0 | -6 | -3 | 2
CCCc1cc(=O)oc2cc(OCC(=O)N3CCC(C(=O)O)(c4ccccc4)CC3)ccc12 | -13 | -2 | 0 | -19 | 25* | 20
CN(C(=O)COC(=O)c1cn(C)c2ccccc12)C1CCCCC1 | 22 | 0 | 0 | -12 | -2 | 38*
Cn1cc(C(=O)OCC(=O)NC2CCCC2)c2ccccc21 | -1 | 13 | 0 | 2 | -12 | 8
COc1cccc(-n2c(/C=C/c3ccc(O)c(O)c3)nc3ccccc3c2=O)c1 | -10 | -18 | 2 | -10 | 25* | 21
CCOP(=O)(OCC)C(NC(=O)c1ccccc1)C(Cl)(Cl)Cl (centres undefined) | -12 | -14 | 0 | -2 | 24* | 27
CCOC(=O)C1CCCN(c2ccc([N+](=O)[O-])c3nonc23)C1 (centres undefined) | / | -25 | 157* | / | 51* | /
SMILES | OX1R antag-1 | M1 PAM parental | M1 ag parental | CHO parental Ca | CHO-K1 Ca antag | OX1R antag-2
N#CC(C#N)=Cc1ccc(N2CCOCC2)cc1 | 5 | 15 | 2 | -4 | -11 | 13
COC(=O)C1=C(c2ccc(OC)c(OC)c2)C[C@@H]2CC[C@H]1N2C(=O)NC1CCCCC1 | -19 | 6 | 0 | -13 | -1 | 14
O=[N+]([O-])c1ccccc1-c1cc(-c2ccccc2)cc(-c2ccccc2)[n+]1Cc1ccccc1Cl | 70* | / | / | 68* | / | 34
Clc1ccc(C[n+]2c(-c3ccccc3)cc(-c3ccccc3)cc2-c2ccccc2)cc1 | 63* | -1 | 5 | 63* | 8 | 3
Cc1nc2cc([N+](=O)[O-])ccc2c(=O)n1-c1ccc(Br)cc1 | -7 | 22 | 1 | -12 | -9 | 13
CC(=O)c1cn(Cc2ccccc2C#N)c2ccccc12 | 19 | -10 | 17* | 29 | 28* | 41
Cc1ccc2c(c1N)C(=O)c1ccccc1C2=O | 19 | -9 | 8 | 4 | 12 | 40*
Cn1c(=O)[nH]c2nncnc2c1=O | 5 | -15 | 0 | -2 | -8 | 70*
Cc1cc(C)n(-c2ccc(NN=C(C#N)C#N)cc2)n1 | 14 | -1 | 21* | 27 | 14 | 60
CCN1/C(=C\C=C\C2=[N+](CC)c3ccccc3C2(C)C)C(C)(C)c2ccccc21 | 108* | -24 | 313* | 100* | 94* | 22
C[CH2][Hg][S]c1ccccc1C(=O)O | 89* | 3 | 0 | 73* | 6 | 3
C#CC1(O)CCC2C3CCC4=CC(=O)CCC4=C3C=CC21C (centres undefined) | / | -12 | 16* | / | 3 | /
CCOP(=O)(OCC)C(NC(=O)C(C)C)C(Cl)(Cl)Cl (centres undefined) | 8 | 25 | 1 | -5 | -9 | 3
O=P(O)(O)CN1CCNCCN(CP(=O)(O)O)CCNCC1 | / | 10 | 1 | / | -12 | /
COc1cc2c(cc1OC)[C@@H]1C(=O)c3ccc4c(c3O[C@@H]1CO2)C[C@H](C(C)C)O4 | 12 | -6 | 10 | 60* | 29* | 57
N#CC(C#N)=NNc1ccc(-n2ccc(C(F)(F)F)n2)cc1 | 53* | -3 | 15 | 50* | 22 | 61*
CC(C)COC(=O)c1ccccc1C(=O)OCC(C)C | -8 | 10 | 0 | -14 | -1 | 7
Cc1ccc(-n2c(/C=C/c3ccc4c(c3)OCO4)nc3ccccc3c2=O)cc1 | -38 | / | / | -22 | / | 25
Fc1ccc(C[n+]2c(-c3ccccc3)cc(-c3ccccc3)cc2-c2ccccc2)cc1 | 15 | / | / | 23 | / | 19
CC1NC(=O)NC(=O)C1Br (centres undefined) | / | 17 | 2 | / | -3 | /
Cc1cc(C=C(C#N)C#N)ccc1N1CCCC1 | 1 | -5 | 16* | 4 | 14 | 21
FC(F)=C(F)CCSc1ncn[nH]1 | -2 | 14 | 0 | -7 | 0 | 1
COC(=O)C1=C(c2ccc(OC(F)(F)F)cc2)C[C@@H]2CC[C@H]1N2C(=O)NC1CCCCC1 | -21 | 8 | -1 | -32 | -5 | 1
Cc1nc2cc([N+](=O)[O-])ccc2c(=O)n1-c1ccccc1[N+](=O)[O-] | -19 | 5 | 1 | -9 | 5 | 53*
